Compound activity from PubChem BioAssay.
Shown is part of a subset that was picked to be rich in hits.
IDH1 mut inh – inhibitors of IDH1 R132H reductase, primary screen, biochemical, plate reader, single point | diaphorase/resazurin fluorescence, 60 min | Isocitrate dehydrogenase [NADP] cytoplasmic (Homo sapiens), O75874 | inhibition, % at 10 µM | 0.18% of 70,000 active; in the data active = inhibition above about 34%; inconclusive = no clear call, values can overlap the other calls; inactive = below about 11%;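 note: 0% = DMSO and 100% = no enzyme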
KDM4C inh – inhibitors of GASC-1 (KDM4C) histone demethylase, primary screen, biochemical, single concentration HTS; inhibition, % at 12.5 µM; Lysine-specific demethylase 4C (Homo sapiens), Q9H3R0; 0.15% of 96,000 active; GST-KDM4C 2-372, H3K9me3 peptide, LANCE TR-FRET;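 active = mean replicate inhibition above about 25%, with at least 55% of replicates also reaching it, limit read from the data, passing the limit was not always enough; inconclusive = only one of those two conditions met; inactive = neither condition met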
Target sequence (Q9H3R0 2-372 limits assumed): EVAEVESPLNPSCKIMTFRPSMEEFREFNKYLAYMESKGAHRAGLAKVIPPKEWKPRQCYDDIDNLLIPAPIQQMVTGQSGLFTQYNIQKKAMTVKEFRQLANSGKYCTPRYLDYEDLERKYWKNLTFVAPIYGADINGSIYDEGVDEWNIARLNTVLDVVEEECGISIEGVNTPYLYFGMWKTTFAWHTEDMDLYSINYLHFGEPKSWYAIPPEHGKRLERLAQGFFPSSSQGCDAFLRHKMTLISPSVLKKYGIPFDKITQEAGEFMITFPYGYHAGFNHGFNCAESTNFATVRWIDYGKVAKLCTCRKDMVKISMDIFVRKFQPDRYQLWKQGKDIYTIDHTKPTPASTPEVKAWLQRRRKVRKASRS
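Compound: one test concentration per compound; Material: GST-GASC-1 enzyme fragment 2-372; Amount: GASC-1 enzyme at 10 nM final in reaction; Also added: H3K9me3 peptide substrate, Fe(II), 2-oxoglutarate; Technique: LANCE TR-FRET; Times: 30 min demethylation and 1 h detection at room temperature.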
T cruzi growth-1 – T. cruzi intracellular proliferation inhibitors, primary screen, cell-based, beta-gal Tulahuen parasites, NIH3T3 host, luminescence | inhibition, % at 8.34 µM | 5.9% of 77,000 active | T. cruzi beta-gal in NIH3T3, GalScreen luminescence, 90 h;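 active = mean inhibition above about 93%, with at least 55% of replicates each passing it, limit read from the data, passing the limit was not always enough; inconclusive = only one of those two conditions holds; inactive = neither condition holds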
T cruzi growth-2 – T. cruzi intracellular proliferation inhibitors, confirmation, cell-based, NIH3T3 host, beta-gal parasite, luminescence, cherry-pick; T. cruzi beta-gal in NIH3T3, GalScreen luminescence, 90 h; 72% of 5,600 active; shares compounds with T cruzi growth-1; inhibition, % at 8.35 µM;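 active = mean replicate inhibition above about 95% and at least 55% of replicates individually reaching it, limit read from the data; inconclusive = only one of the two criteria is met; inactive = neither criterion is met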
T cruzi growth-3 – inhibitors of intracellular T. cruzi replication, confirmation, NIH3T3 host cells, beta-gal parasites, cherry-pick, set 2. shares compounds with T cruzi growth-1. T. cruzi beta-gal in NIH3T3, GalScreen luminescence, 90 h. inhibition, % at 2.09 µM. 21% of 5,600 active. AID 651740, 2012;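 active = mean inhibition above about 95%, with at least 55% of replicates also reaching it, limit read from the data; inconclusive = meets just one of the two conditions; inactive = meets neither condition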;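 note: plate controls were neutral control median for no effect and positive control median for full effect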
3T3 cytotox – cytotoxicity in mouse NIH/3T3 fibroblasts, confirmation, cytotoxicity control for T. cruzi proliferation inhibitor project, cell-based, cherry-pick, single point. cytotoxicity (signal decrease), % at 8.35 µM. NIH/3T3 viability, CellTiter-Glo ATP luminescence, 90 h. 14% of 5,600 active. shares compounds with T cruzi growth-1;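 active = mean signal decrease across replicates above about 35% based on untreated-well scatter, with enough replicates individually passing, limit read from the data; inconclusive = no rule stated though some were filed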;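 note: 0% = median of neutral control wells and 100% = median of positive control wells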
3T3 cytotox 2 – NIH/3T3 fibroblast cytotoxicity, confirmation, cytotoxicity control, cell-based, cherry-pick, single point, set 2 | shares compounds with T cruzi growth-1 | NIH/3T3 viability, CellTiter-Glo ATP luminescence, 90 h | inhibition, % at 24.9 µM | 56% of 5,600 active | AID 651744, 2012;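 active = mean loss of cell viability signal at or above a set limit, and enough replicates individually reaching it; inconclusive = meets only the mean limit or only the replicate share; inactive = meets neither condition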;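 note: 0% = median of neutral control wells and 100% = median of positive control wells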
The depositor's hits bear a star; u = inconclusive; x = no result given.

SMILES | IDH1 mut inh | KDM4C inh | T cruzi growth-1 | T cruzi growth-2 | T cruzi growth-3 | 3T3 cytotox | 3T3 cytotox 2
CCn1c(SCC(=O)NC(C)(C)C)nnc1-c1cccc([N+](=O)[O-])c1 | 0 | x | x | x | x | x | x
Cc1noc(C)c1S(=O)(=O)N(C)C[C@@H]1OCCCC[C@H](C)Oc2ccc(NC(=O)Nc3cccc4ccccc34)cc2C(=O)N([C@H](C)CO)C[C@H]1C | 2 | 2 | 83 | x | x | x | x
C[C@H]1CN([C@@H](C)CO)C(=O)CCCn2cc(nn2)CO[C@@H]1CN(C)Cc1ccccc1 | 2 | 1 | -21 | x | x | x | x
C[C@@H]1CN([C@@H](C)CO)C(=O)c2cc(/C=C/c3ccccc3)cnc2O[C@H]1CN(C)C(=O)Cc1ccccn1 | 0 | -3 | 101* | 103* | 99* | 14 | 46*
CCOC(=O)c1c(NC(=S)NCc2ccco2)sc2c1CCCCCC2 | 0 | x | x | x | x | x | x
C[C@@H]1CN([C@@H](C)CO)C(=O)Cc2cc(N(C)C)ccc2O[C@H]1CN(C)Cc1ccc(Oc2ccccc2)cc1 | 0 | 7 | 111* | 91 | 115* | 7 | 106*
CCC(C)C1NC(=O)c2c1n(C)c1ccccc1c2=O (centres undefined) | 0 | x | x | x | x | x | x
C[C@@H]1CCCCO[C@@H](CN(C)C(=O)Nc2cccc3ccccc23)[C@@H](C)CN([C@H](C)CO)C(=O)c2cc(NS(=O)(=O)c3ccccc3)ccc2O1 | x | -2 | x | x | x | x | x
COC(=O)c1ccc(NC(=O)CSc2nnnn2C2CC3CCC2C3)cc1 (centres undefined) | 0 | x | x | x | x | x | x
CC(=O)N(C)C[C@H]1Oc2cc(-c3ccncc3)ccc2S(=O)(=O)N([C@@H](C)CO)C[C@H]1C | 2 | 0 | 50 | x | x | x | x
CNC(=O)CN(C#N)c1nc(C)cc(C)n1 | 0 | x | x | x | x | x | x
C[C@H]1CN([C@@H](C)CO)C(=O)c2cc(C3=CCCCC3)cnc2O[C@H]1CN(C)C(=O)Nc1ccc(F)cc1 | -3 | 18 | 68 | x | x | x | x
COc1ccccc1NC(=O)N1CCCCN2[C@H](CO)[C@@H](c3ccc(-c4ccccc4)cc3)[C@@H]2C1 | x | x | 107* | 108* | 116* | 24 | 105*
CC(C)(C)c1csc(-c2sccc2CS(=O)(=O)c2ccc(Cl)cc2)n1 | 1 | x | x | x | x | x | x
COC(=O)CCC(=O)Nc1ccc(C#N)cc1 | 0 | x | x | x | x | x | x
O=C(CSc1nc2ccccc2c(=O)[nH]1)Nc1ccccc1C(=O)c1ccccc1 | 0 | x | x | x | x | x | x
COc1ccc(-c2ccc3n(c2=O)C[C@@H]2[C@@H](CO)[C@H](C(=O)N(C)C)N(CC4CCCC4)[C@H]32)cc1 | x | 9 | -4 | x | x | x | x
Cc1ccc(-c2ccc3c(c2)O[C@H](CN(C)C(=O)C2CCC2)[C@H](C)CN([C@H](C)CO)S3(=O)=O)cc1 | 1 | -1 | 87 | x | x | x | x
O=C(c1cnccn1)N1CC[C@@H]2[C@H]1c1cc(-c3cccc(F)c3)ccc1N[C@@H]2CO | x | 0 | 101* | 104* | 74 | 26 | 41*
COc1ccc(NC(=O)Nc2ccc3c(c2)C(=O)N([C@H](C)CO)C[C@H](C)[C@@H](CN(C)Cc2ccc4c(c2)OCO4)OCCCC[C@H](C)O3)cc1 | 0 | 0 | u | 105* | 57 | 23 | 30
CC1(C)CC[C@]2(C(=O)O[C@@H]3O[C@H](CO)[C@@H](O)[C@H](O)[C@H]3O)CC[C@]3(C)C(=CCC4[C@@]5(C)CC[C@@H](O[C@@H]6O[C@H](C(=O)O)[C@@H](O[C@@H]7OC[C@@H](O)[C@H](O)[C@H]7O)[C@H](O[C@@H]7OC[C@](O)(CO)[C@H]7O)[C@H]6O)C(C)(C)C5CC[C@]43C)C2C1 (some centres undefined) | 0 | x | x | x | x | x | x
C[C@@H]1CN([C@@H](C)CO)S(=O)(=O)c2ccc(C#Cc3ccc(F)cc3)cc2O[C@@H]1CN(C)S(C)(=O)=O | 5 | 1 | u | 91 | 36 | 36* | 74*
C[C@H](CO)N1C[C@H](C)[C@@H](CN(C)C(=O)Nc2cccc(F)c2)OCc2cn(nn2)CCCC1=O | x | 0 | u | 109* | 17 | 31 | 15
CN1C(=O)c2cc(NC(=O)C3CC3)ccc2OC[C@@H]2O[C@@H](CC(=O)O)CC[C@@H]21 | x | 1 | x | x | x | x | x
COCC(=O)N1CCCCN2[C@@H](CO)[C@@H](c3ccc(C#Cc4ccc(OC)cc4)cc3)[C@@H]2C1 | x | -1 | 71 | x | x | x | x
SMILES | IDH1 mut inh | KDM4C inh | T cruzi growth-1 | T cruzi growth-2 | T cruzi growth-3 | 3T3 cytotox | 3T3 cytotox 2
O=C(C[C@@H]1CC[C@@H]2[C@H](COC[C@@H](O)CN2S(=O)(=O)c2ccc(F)cc2)O1)NCCN1CCCCC1 | x | 0 | 51 | x | x | x | x
O=C(c1cccc(F)c1)N1CC[C@H]2[C@H](CO)Nc3ccc(C#Cc4ccccc4)cc3[C@H]21 | x | 0 | x | x | x | x | x
CO[C@H]1CN(C)C(=O)c2ccc(NC(=O)c3cccc(F)c3)cc2OC[C@H](C)N(C)C[C@@H]1C | x | 0 | x | x | x | x | x
CS(=O)(=O)N1CCCCN2[C@@H](CO)[C@H](c3ccc(C#Cc4ccccn4)cc3)[C@@H]2C1 | x | -1 | u | 108* | 47 | -7 | 13
C[C@@H]1CN([C@@H](C)CO)S(=O)(=O)c2ccc(C#CCN(C)C)cc2O[C@H]1CN(C)CC1CCCC1 | -2 | 0 | 88 | x | x | x | x
COc1ccc(NC(=O)COc2ccc(CO)cc2OC)cc1 | 0 | x | x | x | x | x | x
CN1c2ccc(-c3ccccc3F)cc2[C@@H]2[C@@H](CCN2C(=O)Cc2ccccn2)[C@@H]1CO | x | 4 | 104* | 101* | 40 | 6 | 17
C[C@@H]1CCCCO[C@@H](CN(C)Cc2ccc(C(F)(F)F)cc2)[C@H](C)CN([C@H](C)CO)C(=O)c2cc(NC(=O)C3CCCCC3)ccc2O1 | x | -1 | 118* | 89 | 104* | 22 | 17
CCCNC(=O)Nc1ccc2c(c1)OC[C@H](C)N(C(=O)C1CCOCC1)C[C@H](C)[C@H](OC)CN(C)C2=O | 2 | 35* | 49 | x | x | x | x
COc1cc(NC(=O)COc2ccccc2Cl)ccc1NC(=O)c1cc2ccccc2o1 | 1 | x | x | x | x | x | x
COC(=O)C1C(=O)c2c([nH]c(C(=O)OC(C)C)c2C)CC1C (centres undefined) | 0 | x | x | x | x | x | x
C[C@H]1CN([C@@H](C)CO)S(=O)(=O)c2ccc(C#CC(C)(C)O)cc2O[C@H]1CN(C)C(=O)C1CC1 | 0 | 1 | -15 | x | x | x | x
C[C@@H]1CCCCO[C@H](CN(C)C(=O)NC2CCCCC2)[C@H](C)CN([C@@H](C)CO)C(=O)c2cc(NC(=O)Nc3ccc(C(F)(F)F)cc3)ccc2O1 | 4 | -3 | 85 | x | x | x | x
